Data published in ChEMBL document CHEMBL4837210 (Eur J Med Chem, 2021).

Key:
Assay type in all cases: functional
Staphylococcus aureus [1] = assay: Antibacterial activity against penicillin-resistant Staphylococcus aureus assessed as inhibition of bacterial growth measured by broth microdilution method; settings: time 24 hrs
Outline: (§1)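 Broth microdilution MIC. A 0.5 McFarland suspension was diluted 10-fold and added at 1.5 × 10⁷ cfu/mL to 2-fold dilutions (0.125–64) in Mueller Hinton broth. Incubated aerobically 24 h at 37 °C. MIC was the lowest concentration with no visible turbidity.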

Escherichia coli = assay: Antibacterial activity against penicillin-susceptible Escherichia coli ATCC 25922 assessed as inhibition of bacterial growth measured by broth microdilution method; settings: time 24 hrs
Outline: (§2)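 Broth microdilution in Mueller Hinton broth. A 0.5 McFarland suspension was diluted tenfold, giving an inoculum of 1.5 × 10⁷ cfu/mL. This was added to 2-fold serial compound dilutions from […]. Plates were incubated aerobically at 37 °C for 24 h. MIC was the lowest concentration with no visible turbidity.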

Staphylococcus aureus [2] = assay: Antibacterial activity against Staphylococcus aureus assessed as inhibition of bacterial growth measured by broth microdilution method; settings: time 24 hrs; outline: as §2
Bacillus subtilis = assay: Antibacterial activity against penicillin-susceptible Bacillus subtilis ATCC 9372 assessed as bacterial growth inhibition incubated for 24 hrs by CLSI protocol based broth microdilution method
[3] = system: Staphylococcus epidermidis; assay: Antibacterial activity against penicillin-resistant Staphylococcus epidermidis assessed as inhibition of bacterial growth measured by broth microdilution method; settings: time 24 hrs
Streptococcus pyogenes [4] = assay: Antibacterial activity against erythromycin-resistant Streptococcus pyogenes 2 assessed as bacterial growth inhibition incubated for 24 hrs by CLSI protocol based broth microdilution method
Staphylococcus aureus [5] = assay: Antibacterial activity against erythromycin-susceptible Staphylococcus aureus ATCC 25923 assessed as bacterial growth inhibition incubated for 24 hrs by CLSI protocol based broth microdilution method
Staphylococcus aureus [6] = assay: Antibacterial activity against methicillin-resistant Staphylococcus aureus ATCC 43300 assessed as inhibition of bacterial growth by broth microdilution method; settings: time 24 hrs; outline: as §1
Bacillus pumilus = assay: Antibacterial activity against penicillin-susceptible Bacillus pumilus CMCC 63202 assessed as bacterial growth inhibition by broth dilution method; settings: time 24 hrs; outline: as §2
Pseudomonas aeruginosa = assay: Antibacterial activity against penicillin-susceptible Pseudomonas aeruginosa ATCC27853 assessed as bacterial growth inhibition incubated for 24 hrs by CLSI protocol based broth microdilution method
Streptococcus pyogenes [7] = assay: Antibacterial activity against erythromycin-susceptible Streptococcus pyogenes clinical isolate 1 assessed as bacterial growth inhibition incubated for 24 hrs by CLSI protocol based broth microdilution method

Compound	MIC (Staphylococcus aureus [1])	MIC (Escherichia coli)	MIC (Staphylococcus aureus [2])	MIC (Bacillus subtilis)	MIC [3]	MIC (Streptococcus pyogenes [4])	MIC (Staphylococcus aureus [5])	MIC (Staphylococcus aureus [6])	MIC (Bacillus pumilus)	MIC (Pseudomonas aeruginosa)	MIC (Streptococcus pyogenes [7])
CCCc1ccc(-c2c3ccccc3[n+](C)c3ccccc23)cc1.[I-]	16 µg/mL	> 64 µg/mL	0.25 µg/mL	1 µg/mL	8 µg/mL	4 µg/mL	0.25 µg/mL	4 µg/mL	2 µg/mL	> 64 µg/mL	1 µg/mL
C[n+]1c2ccccc2c(-c2ccc(C(F)(F)F)cc2)c2ccccc21.[I-]	64 µg/mL	> 64 µg/mL	2 µg/mL	4 µg/mL	32 µg/mL	2 µg/mL	1 µg/mL	4 µg/mL	16 µg/mL	> 64 µg/mL	1 µg/mL
C[n+]1c2ccccc2c(/C=C/c2ccc(Br)cc2)c2ccccc21.[I-]	4 µg/mL	64 µg/mL	1 µg/mL	1 µg/mL	2 µg/mL	0.5 µg/mL	0.5 µg/mL	2 µg/mL	1 µg/mL	> 64 µg/mL	0.25 µg/mL
CCCCCCNc1c2ccccc2[n+](C)c2ccccc12.[Cl-]	64 µg/mL	> 64 µg/mL	64 µg/mL	64 µg/mL	64 µg/mL	32 µg/mL	64 µg/mL	64 µg/mL	64 µg/mL	> 64 µg/mL	32 µg/mL
C[n+]1c2ccccc2c(-c2cccc(F)c2)c2ccccc21.[I-]	> 64 µg/mL	> 64 µg/mL	16 µg/mL	16 µg/mL	> 64 µg/mL	16 µg/mL	8 µg/mL	> 64 µg/mL	32 µg/mL	> 64 µg/mL	4 µg/mL
CCOc1ccc(/C=C/c2c3ccccc3[n+](C)c3ccccc23)cc1.[I-]	8 µg/mL	> 64 µg/mL	1 µg/mL	2 µg/mL	4 µg/mL	0.5 µg/mL	0.5 µg/mL	2 µg/mL	16 µg/mL	> 64 µg/mL	< 0.125 µg/mL
CCCCCCCCNc1c2ccccc2[n+](C)c2ccccc12.[Cl-]	4 µg/mL	> 64 µg/mL	8 µg/mL	16 µg/mL	16 µg/mL	16 µg/mL	8 µg/mL	16 µg/mL	16 µg/mL	> 64 µg/mL	16 µg/mL
COc1ccc(-c2c3ccccc3[n+](C)c3ccccc23)cc1.[I-]	> 64 µg/mL	> 64 µg/mL	8 µg/mL	8 µg/mL	> 64 µg/mL	16 µg/mL	4 µg/mL	> 64 µg/mL	16 µg/mL	> 64 µg/mL	8 µg/mL
C[n+]1c2ccccc2c(/C=C/c2ccccc2)c2ccccc21.[I-]	8 µg/mL	> 64 µg/mL	2 µg/mL	1 µg/mL	8 µg/mL	0.5 µg/mL	0.5 µg/mL	4 µg/mL	2 µg/mL	> 64 µg/mL	0.25 µg/mL
CCCCCCCNc1c2ccccc2[n+](C)c2ccccc12.[Cl-]	16 µg/mL	> 64 µg/mL	16 µg/mL	32 µg/mL	32 µg/mL	32 µg/mL	16 µg/mL	32 µg/mL	32 µg/mL	> 64 µg/mL	16 µg/mL
CCc1ccc(/C=C/c2c3ccccc3[n+](C)c3ccccc23)cc1.[I-]	8 µg/mL	64 µg/mL	1 µg/mL	1 µg/mL	4 µg/mL	1 µg/mL	0.5 µg/mL	2 µg/mL	1 µg/mL	> 64 µg/mL	0.5 µg/mL
Cc1cccc(-c2c3ccccc3[n+](C)c3ccccc23)c1.[I-]	> 64 µg/mL	> 64 µg/mL	4 µg/mL	8 µg/mL	> 64 µg/mL	16 µg/mL	1 µg/mL	64 µg/mL	16 µg/mL	> 64 µg/mL	4 µg/mL
C[n+]1c2ccccc2c(C#Cc2ccccc2)c2ccccc21.[I-]	4 µg/mL	> 64 µg/mL	2 µg/mL	2 µg/mL	4 µg/mL	8 µg/mL	2 µg/mL	2 µg/mL	8 µg/mL	> 64 µg/mL	4 µg/mL
